Consider two molecules from ChEMBL document CHEMBL4373708 (J Med Chem, 2019).

The source made the active and inactive calls. No cut-off for these calls is given here.

One experiment deals with T1, Pendrin (Mus musculus) (UniProt Q9R155).
T1 sequence (whole entry): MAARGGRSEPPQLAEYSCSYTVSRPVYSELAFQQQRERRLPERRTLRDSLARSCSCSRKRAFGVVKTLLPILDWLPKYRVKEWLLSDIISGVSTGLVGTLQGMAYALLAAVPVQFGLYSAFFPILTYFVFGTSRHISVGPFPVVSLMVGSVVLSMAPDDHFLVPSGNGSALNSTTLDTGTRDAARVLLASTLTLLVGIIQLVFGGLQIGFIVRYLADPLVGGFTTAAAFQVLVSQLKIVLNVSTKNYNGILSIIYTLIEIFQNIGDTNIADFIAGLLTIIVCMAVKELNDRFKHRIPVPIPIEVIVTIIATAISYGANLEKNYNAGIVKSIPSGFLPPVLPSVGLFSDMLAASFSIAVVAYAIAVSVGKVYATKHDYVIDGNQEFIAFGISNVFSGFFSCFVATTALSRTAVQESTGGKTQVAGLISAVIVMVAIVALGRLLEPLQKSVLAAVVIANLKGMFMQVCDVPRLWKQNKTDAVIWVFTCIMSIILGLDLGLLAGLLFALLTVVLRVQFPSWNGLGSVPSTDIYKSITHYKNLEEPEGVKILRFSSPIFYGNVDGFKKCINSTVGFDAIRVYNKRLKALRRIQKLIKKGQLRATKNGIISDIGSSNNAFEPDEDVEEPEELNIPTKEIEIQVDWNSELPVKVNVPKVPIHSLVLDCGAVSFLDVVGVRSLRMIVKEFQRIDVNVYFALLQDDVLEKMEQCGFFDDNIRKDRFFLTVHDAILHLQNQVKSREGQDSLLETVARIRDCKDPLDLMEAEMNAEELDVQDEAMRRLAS
The experiment in a line: Inhibition of mouse slc26a4 expressed in FRT cells co-expressing EYFP-H148Q/I152L/F46L assessed as reduction in protein-mediated chloride/iodide exchange at 10 uM preincubated for 10 mins followed by NaI-substituted PBS addition and measured by YFP-based fluorescence assay. It is filed as cell-based. In short, it runs like this:
(§1)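 FRT cells expressing the given slc26 transporter plus EYFP-H148Q/I152L/F46L were preincubated 10 min with 0 or 10 µM compound in PBS. Iodide-substituted PBS was then added (140 mM NaCl replaced by NaI). The rate of YFP fluorescence quenching gave chloride/iodide exchange.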

Experiment [1] deals with T2, Solute carrier family 26 member 6 (Mus musculus) (UniProt Q8CIW6).
T2 sequence (whole entry): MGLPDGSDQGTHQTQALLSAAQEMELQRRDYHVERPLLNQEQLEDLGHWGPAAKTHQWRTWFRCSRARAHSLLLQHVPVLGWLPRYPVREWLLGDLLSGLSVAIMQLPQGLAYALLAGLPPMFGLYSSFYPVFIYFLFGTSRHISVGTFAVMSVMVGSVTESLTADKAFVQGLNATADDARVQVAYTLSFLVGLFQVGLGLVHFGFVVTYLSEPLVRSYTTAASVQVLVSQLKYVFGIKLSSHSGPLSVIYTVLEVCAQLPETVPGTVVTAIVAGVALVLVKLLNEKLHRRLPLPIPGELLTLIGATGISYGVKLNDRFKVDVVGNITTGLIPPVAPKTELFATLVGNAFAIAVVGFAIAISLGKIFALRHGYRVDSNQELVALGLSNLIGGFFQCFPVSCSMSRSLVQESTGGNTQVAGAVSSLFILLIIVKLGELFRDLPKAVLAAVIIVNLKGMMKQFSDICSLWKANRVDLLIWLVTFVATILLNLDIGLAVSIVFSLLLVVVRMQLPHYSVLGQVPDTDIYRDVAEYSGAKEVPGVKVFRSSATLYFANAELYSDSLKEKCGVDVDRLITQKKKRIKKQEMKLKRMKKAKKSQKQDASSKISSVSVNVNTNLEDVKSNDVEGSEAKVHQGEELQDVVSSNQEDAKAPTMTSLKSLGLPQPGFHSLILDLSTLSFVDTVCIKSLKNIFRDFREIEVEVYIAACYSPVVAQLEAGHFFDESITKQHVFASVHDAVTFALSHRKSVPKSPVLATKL
Nature of the experiment: Inhibition of mouse slc26a6 expressed in FRT cells co-expressing EYFP-H148Q/I152L/F46L assessed as reduction in protein-mediated chloride/iodide exchange at 10 uM preincubated for 10 mins followed by NaI-substituted PBS addition and measured by YFP-based fluorescence assay. It is filed as cell-based. In short, it runs like this:
as §1

The target in another experiment is T3, Chloride anion exchanger (Mus musculus, UniProt Q9WVC8).
T3 sequence (Q9WVC8 whole entry): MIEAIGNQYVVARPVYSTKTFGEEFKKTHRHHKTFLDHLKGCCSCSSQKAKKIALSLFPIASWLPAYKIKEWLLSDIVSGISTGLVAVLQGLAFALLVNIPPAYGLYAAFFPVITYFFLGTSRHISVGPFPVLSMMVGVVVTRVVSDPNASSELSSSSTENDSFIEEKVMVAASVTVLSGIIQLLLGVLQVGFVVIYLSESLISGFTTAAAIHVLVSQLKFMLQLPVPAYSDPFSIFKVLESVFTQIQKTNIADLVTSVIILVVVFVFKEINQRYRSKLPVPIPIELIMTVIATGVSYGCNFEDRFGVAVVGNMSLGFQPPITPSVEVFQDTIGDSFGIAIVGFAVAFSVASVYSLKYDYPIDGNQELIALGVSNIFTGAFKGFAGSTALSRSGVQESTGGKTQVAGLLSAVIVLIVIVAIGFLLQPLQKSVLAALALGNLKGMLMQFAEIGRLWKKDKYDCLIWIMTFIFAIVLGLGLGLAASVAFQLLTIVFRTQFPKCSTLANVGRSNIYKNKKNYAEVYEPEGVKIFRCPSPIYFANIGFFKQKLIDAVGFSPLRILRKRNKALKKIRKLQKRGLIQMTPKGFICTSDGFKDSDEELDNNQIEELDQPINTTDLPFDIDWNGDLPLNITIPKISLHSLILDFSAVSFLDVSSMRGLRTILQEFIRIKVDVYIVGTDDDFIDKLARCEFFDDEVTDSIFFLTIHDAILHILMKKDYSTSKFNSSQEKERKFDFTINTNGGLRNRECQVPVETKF

Usually IC50 stands for the concentration that gives 50% inhibition. A lower IC50 goes with greater potency in that assay. For the molecule `Cc1c(CC(=O)O)c(=O)oc2c(C)c(OCc3cccc(C(F)(F)F)c3)ccc12`, the inhibition result (on Pendrin (Mus musculus); in experiment [1]) was “inactive” each time. The IC50 against Chloride anion exchanger was 23 nM.
Turning to `Cc1c(CC(=O)O)c(=O)oc2c(C)c(OCc3cccc(I)c3)ccc12`, the inhibition result (on Pendrin (Mus musculus); in experiment [1]) was “inactive” in each case. This molecule also had an IC50 on Chloride anion exchanger of 35 nM.
